Experiment: Toxicity liver stage against HepG2, at 10uM
Format: cell-based
Set-up: test concentration 10 uM, cell line HepG2-A16-CD81EGFP
Details: human, HepG2-A16-CD81EGFP cells; read-out: INHIBITION
In short: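 Uninfected HepG2-A16-CD81EGFP cells, 3 × 10^3 per well, 1536-well, plated on prespotted compound at 10 μM final, parasite-free screening media added to match infected plates; puromycin 10 μM positive, DMSO 0.5% negative; run in parallel with 48 h PbLuc assay at 37 °C, 5% CO2; viability by CellTiter-Glo luminescence, normalized to controls.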

Row | SMILES | cytotoxicity at 10 µM [%]
1 | CN(C)CCOC[C@H]1CC[C@H]2[C@H](CCN2C(=O)c2ccoc2)O1 | -81.5
2 | CNC(=O)c1[nH]nc2ccc(I)cc12 | -61.9
3 | Cc1ccc(F)c2c1CCCN2C(=O)Cc1c(C)nn(C)c1C | 13.6
4 | CS(=O)(=O)N1C[C@H]2CCC[C@@]2(COc2ccccn2)C1 | 1.13
5 | CC(=O)N1CCC2(CC1)c1ncc(-c3ccccc3)n1CCN2C | -104
6 | c1ccc(CN2CCN(Cc3cnc(C4CCCCO4)nc3)CC2)cc1 (stereo unspecified) | -1.71
7 | CNC(=O)Cc1noc(Cc2cccc(Br)c2)n1 | 1.06
8 | CC[C@@H]1N(Cc2cccnc2)CCC[C@]12CCC(=O)N2C | -0.213
9 | Cc1nccn1-c1cc(CNC(=O)COCC2CC2)ccn1 | 2.37
10 | CC(NC(=O)CCCOc1cccc(F)c1)c1ccncc1 (stereo unspecified) | -3.6
11 | COc1ccc(NC(=O)N2CCN(c3ncccn3)CC2)cn1 | 1
12 | O=C(CCNc1ncccn1)N1CCCC(n2cccn2)C1 (stereo unspecified) | 0.2
13 | Cc1nn(C)c(C)c1CCC(=O)Nc1nnc(C2CC2)s1 | -10.1
14 | CCN(c1ccsc1C(=O)N1CCCCC1)S(=O)(=O)c1ccccc1 | 9.78
15 | CN(Cc1ccc(C#N)cc1)Cc1noc(C(C)(C)C)n1 | -2.09
16 | CCn1nc(C)c(C(C)NC(=O)c2cnc(N(C)C)nc2C)c1C (stereo unspecified) | 5.19
17 | COCCN1CCCC(c2nc3c([nH]2)CC(C)(C)CNC3=O)C1 (stereo unspecified) | -11.6
18 | C=C(C)CNCC1(O)CCCN(Cc2ccc(F)c(F)c2)C1=O (stereo unspecified) | -1.12
19 | CCOc1ccccc1OC1CCN(C(=O)c2c[nH]nn2)CC1 | -2.48
20 | COc1nc2c(cc1C(=O)NCc1noc(-c3ccco3)n1)CCC2 | -6.04
21 | CC(=O)Nc1ccc(F)c(S(=O)(=O)NC(C)(C)C)c1 | 1.15
22 | CCN(C(=O)c1c(Cl)cnn1CC)C(C)C(N)=O (stereo unspecified) | -16.1
23 | CN(C)Cc1nc(C(C)(C)NC(=O)c2ccc3ccccc3c2)no1 | -2.22

Row | SMILES | cytotoxicity at 10 µM [%]
24 | CCc1ccccc1OC1CN(C(=O)c2ccsc2)C1 | 7.46
25 | COc1ccc(Cl)cc1CCNC(=O)NCc1ncnn1C | 2.06
26 | CC(C)c1nnc2n1CCN(CCCS(=O)(=O)c1ccccc1)C2 | -12.3
27 | NC(=O)CNC(=O)c1ccc(CNCc2ccc(F)cc2F)cc1 | -43.4
28 | Cc1cnn(CC2CCCCN2C(=O)Cc2cn3ccsc3n2)c1 (stereo unspecified) | -5.5
29 | COCCN1CCN(c2ccc(C)nn2)Cc2cccnc21 | -3.68
30 | Cc1csc2ncc(-c3ccnc(N4CCCC4)n3)c(=O)n12 | -13.2
31 | CC(=O)NCC(=O)Nc1cc(C)n(-c2ccc(Cl)cc2Cl)n1 | -140
32 | CN(Cc1nccn1CC(F)(F)F)C(=O)c1cccc(N(C)C)c1 | 3.92
33 | Cc1cc(CN2CCc3cncnc3C2)on1 | 4.13
34 | Cn1cc(CN2CCCC(CCc3c(F)cccc3F)C2)cn1 (stereo unspecified) | -7.55
35 | O=C(c1cccc(Cl)c1)N1CCCn2c(CN3CCCCC3)nnc2C1 | 4.01
36 | Cc1noc(C2CCN(Cc3cc(=O)n(C)c(=O)n3C)CC2)n1 | -2.57
37 | c1ccc(CCCN2CCOC(Cn3cccn3)C2)cc1 (stereo unspecified) | 9.11
38 | COC(=O)N1CCCC(C(=O)NCc2cc3cccc(OC)c3o2)C1 (stereo unspecified) | -7.72
39 | CCOc1cc(CN(C)Cc2ccccc2)ccc1OC(F)F | -14.7
40 | O=S(=O)(Cc1ccccc1CN1CC[C@H](CO)[C@H](O)C1)c1ccccc1 | -18.2
41 | CCc1ccccc1OCCNCCc1c[nH]cn1 | 4.69
42 | N#Cc1cc(F)c(NCCCOCC2CCOC2)c(F)c1 (stereo unspecified) | 6.43
43 | CCN(C(=O)CN1CCC(c2ccccc2)C1)C1CC1 (stereo unspecified) | 9.4
44 | CCc1noc(CN(CC(=O)N2CCCCC2)c2cccc(C)c2)n1 | -6.61
45 | CNC(=O)C1(c2cnccn2)CCCN1C(=O)c1ccn(C)n1 (stereo unspecified) | -5.15
46 | O[C@@H]1CC(CNCc2cccc(Cl)c2)(COc2cccnc2)C[C@@H]1O (stereo partly specified) | -1.29

Row | SMILES | cytotoxicity at 10 µM [%]
47 | Cc1[nH]ncc1CCCNC(=O)Nc1ccc(C#N)cc1 | 1.8
48 | Cc1c(CN2CCCC(O)C2)[nH]c2ccc(F)cc12 (stereo unspecified) | 9.35
49 | CCc1cnc(CN(C)C2CCN(CC(=O)Nc3nccs3)C2)o1 (stereo unspecified) | -18.7
50 | CCOc1ccc(C(=O)NS(=O)(=O)c2cncc(Br)c2)cc1OC | -5.07
51 | O=C(N[C@@H]1CN[C@H]2CCCO[C@H]21)c1cccnc1 | 5.25
52 | COc1ncccc1CN1CCc2[nH]nc(C(=O)N3CCCC3C)c2C1 (stereo unspecified) | -4.4
53 | CCN(Cc1nc2c(cnn2C)c(=O)[nH]1)c1cccc(C)c1C | 1.66
54 | CCCN(Cc1cnn(C)c1)S(=O)(=O)c1cccc(F)c1C#N | -9.04
55 | CN(Cc1ccccc1)C(=O)CCS(=O)(=O)c1ccc2c(c1)OCCO2 | -7.08
56 | Cc1ccc(CN[C@@H]2CO[C@H](CNS(=O)(=O)c3ccccc3)[C@H]2O)cc1 | -10.1
57 | COc1ccc(S(=O)(=O)N2Cc3c(CN(C)C)nn(C)c3C2)cc1 | 3.94
58 | Cc1nc(CNCC(O)COc2ccc3c(c2)OCO3)cs1 (stereo unspecified) | 4
59 | CC(=O)c1cccc(NC(=O)N(CC(F)F)C2CC2)c1 | 2.08
60 | Cc1ccc(CN(CCCn2ccnc2)Cc2c(F)cccc2F)s1 | 2.76
61 | CCc1ncc2c(n1)CN(CC(=O)NCCOc1ccccc1)CC2 | -2.11
62 | COc1cc2c(c(OC)c1OC)CCN(CCN1CCCCC1)CC2 | -15.7
63 | CN(Cc1ncnn1C)c1ccnc(Cc2ccccc2)n1 | -1.92
64 | CC(Cn1cncn1)NC(=O)Nc1ccc(COC2CCCC2)cc1 (stereo unspecified) | -1.47
65 | Fc1cccc(CN2CCC(c3noc(-c4ccccn4)n3)CC2)c1F | -12.8
66 | Cc1ccnc(C(Nc2nccc(-c3ccc(C)nc3C)n2)C2CC2)c1 (stereo unspecified) | -1.89
67 | CC(C)Nc1cccc(CNC(=O)N2CCC(N3CC=CC3)C2)c1 (stereo unspecified) | 2.01
68 | O=C(O)C(c1ccc2c(c1)OCO2)N1CCC(O)(c2cccnc2)CC1 (stereo unspecified) | 19.7
69 | Cc1cc(N2CCCC(OC(=O)CCc3cnn(C)c3)C2)nc(C)n1 (stereo unspecified) | 0.127

Row | SMILES | cytotoxicity at 10 µM [%]
70 | CCOc1ccc(-c2ccnc(CC)n2)cc1C(=O)O | -11.1
71 | CN(C)CC(=O)N1C[C@@H](Oc2ccccn2)[C@H]2OCCC[C@H]21 | 9.11
72 | Cc1cc(C(=O)NCC2Cn3nnc(C)c3CO2)no1 (stereo unspecified) | -4.07
73 | O=C1CN(CC2CC2)Cc2nc(NCc3ccccc3)sc21 | -12.3
74 | O=C(NCC1(CO)CC1)c1cccc2ccccc12 | -12.5
75 | CN(C)CC(=O)N1CCC2(CC1)Cc1ccccc1CN(C)C2=O | -2.96
76 | CC(C)c1nc(C2CCCN2Cc2ccccc2C#N)no1 (stereo unspecified) | -7.62
77 | CN(C)c1cc(CNC(=O)Nc2nccs2)ccn1 | 2.3
78 | COCc1noc(-c2cc(Cl)c3c(c2)OCCCO3)n1 | 0.174
79 | Cn1nccc1C(=O)N1CCC2(CC1)COC(COc1ccccn1)C2 (stereo unspecified) | -7.18
80 | COC(=O)[C@@H]1CN(S(=O)(=O)c2ccccc2)CCN1S(C)(=O)=O | 0.471
81 | CCn1nnc2c1C(COCCN(C)C)CN(S(=O)(=O)CC)C2 (stereo unspecified) | -4.38
82 | Cc1cc(S(=O)(=O)N(CCO)C2CC2)ccc1F | 0.866
83 | Cc1nc(CCNC(=O)C(N)c2c(C)n[nH]c2C)sc1C (stereo unspecified) | 2.08
84 | c1ccc(-n2ccc(CNC3CCc4ncnn4C3)n2)cc1 (stereo unspecified) | -2.57
85 | CCC(C)N(Cc1cnc(OC)nc1)Cc1ccsc1 (stereo unspecified) | 1.71
86 | Cc1cnn(C2CN(Cc3nc(-c4ccsc4)no3)C2)c1 | -3.88
87 | CCCc1nc(CN2CCN(Cc3noc(CCC)n3)CC2)no1 | -0.914
88 | Cc1noc(C)c1CC(=O)N1CCC(c2ccn3nccc3n2)CC1 | -0.317
89 | CNC(=O)CC1CCN(C(=O)NCC2(c3ccccc3F)CC2)CC1 | 4.27
90 | CC(=O)NCCCNCc1cc(F)ccc1Br | -0.595
91 | COc1cc(CNC(=O)c2c(C)noc2C)ccn1 | -8.83
92 | COC(=O)c1cc(OCC2CCC2)cc(C(=O)N[C@H]2CCCC[C@@H]2O)c1 | -2.94

Row | SMILES | cytotoxicity at 10 µM [%]
93 | CC(=O)Nc1c(C)noc1C=Cc1ccc(C)c(S(=O)(=O)NC2CC2)c1 | 0.905
94 | COC1C[C@@H]2CN(C(=O)c3cccc4c3OCCO4)C[C@@H]2C1 (stereo partly specified) | 7.77
95 | COC(=O)NCC(=O)N(C)CC1Cc2ccccc2CN1C (stereo unspecified) | -6.24
96 | Cc1ccc2c(n1)N(CC1CC1)CCN(C(=O)c1ccncc1F)C2 | -0.182
97 | Cc1[nH]c(-c2ccccc2)nc1C(=O)N1CCC2(CCCO2)CC1 | 2.8
98 | O=C(c1ccco1)N1CCCC(c2cc(C(F)F)n3ncnc3n2)C1 (stereo unspecified) | 4.4
99 | CC(=O)NCc1cc2n(n1)CCN(Cc1cccc(Cl)c1F)C2 | 7.65
100 | O=C1CCC[C@]2(CN(S(=O)(=O)C3CCCCC3)C[C@H]2c2cccnc2)N1 | -12.4
101 | CNC(=O)[C@@]12CCC3(CCN(C(C)=O)CC3)[C@@H]1CN(S(C)(=O)=O)C2 | -3.61
102 | O=C1Nc2ccccc2CN(CC2CCCC2)C12CCNC2 (stereo unspecified) | 7.83
103 | CC1=CC(C)(C)N(CN2C(=O)c3ccccc3C2=O)c2ccccc21 | 5.82
104 | O=S(=O)(NCCC(O)c1cccs1)c1c(F)cccc1F (stereo unspecified) | -0.00815
105 | CCCc1nc(C(=O)NCc2cccnc2-n2cncn2)cs1 | -148
106 | Cc1cc(OCC(=O)NS(=O)(=O)c2c(C)noc2C)ccc1Cl | -2.07
107 | Cc1nccn1CCCN1CCCC(c2nccn2CC2CCC2)C1 (stereo unspecified) | -13.7
108 | Cc1ccc(C(=O)N2CCOC(c3nc(C(C)(C)C)n[nH]3)C2)c(=O)[nH]1 (stereo unspecified) | 1.31
109 | c1ccc(CN2CCCn3nnc(COc4ccccn4)c3C2)nc1 | 8.43
110 | O=C(c1cccc(Cl)c1)N1CCCC(Nc2ccc(F)cc2)C1 (stereo unspecified) | -7.05
111 | O=C(Nc1c(F)cccc1F)N1CC(c2nc(C3CC3)no2)C1 | -1.65
